The text below walks through data of ChEMBL document CHEMBL3739286, “Betulinic acid derived hydroxamates and betulin derived carbamates are interesting scaffolds for the synthesis of novel cytotoxic compounds” (Eur J Med Chem, 2015).

pEC50: −log10 of the molar value.

The subject of one assay is A2780. The assay is described as follows: Cytotoxicity against human A2780 cells after 96 hrs by SRB assay. The settings on record: Homo sapiens, A2780, 96 h; read-out: EC50. The format is functional, cell-based. In outline: (§1)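 Photometric sulforhodamine B read-out of antiproliferative effect after 96 h of continuous treatment; EC₅₀ values in µM, averaged from three independent experiments each run in triplicate; the assay cut-off is EC₅₀ > 30 µM. Human tumour lines are tested alongside nonmalignant mouse NIH 3T3 fibroblasts.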
For the compound `C=C(C)[C@@H]1CC[C@]2(C(=O)N(C)O)CC[C@]3(C)[C@H](CC[C@@H]4[C@@]5(C)CCC(=O)C(C)(C)[C@@H]5CC[C@]43C)[C@@H]12`, the pEC50 was 5.52.

For the compound `C=C(C)[C@@H]1CC[C@]2(C(=O)N(C)OC)CC[C@]3(C)[C@H](CC[C@@H]4[C@@]5(C)CC[C@H](O)C(C)(C)[C@@H]5CC[C@]43C)[C@@H]12`, the pEC50 was 5.12.

In the case of `C=CCONC(=O)[C@]12CC[C@@H](C(=C)C)[C@@H]1[C@H]1CC[C@@H]3[C@@]4(C)CC[C@H](OC(C)=O)C(C)(C)[C@@H]4CC[C@@]3(C)[C@]1(C)CC2`, the pEC50 is 5.23.

`C=C(C)[C@@H]1CC[C@]2(C(=O)NOC)CC[C@]3(C)[C@H](CC[C@@H]4[C@@]5(C)CC[C@H](OC(C)=O)C(C)(C)[C@@H]5CC[C@]43C)[C@@H]12`: the pEC50 was 5.05.

`C=C(C)[C@@H]1CC[C@]2(C(=O)N(C)O)CC[C@]3(C)[C@H](CC[C@@H]4[C@@]5(C)CC[C@H](OC(C)=O)C(C)(C)[C@@H]5CC[C@]43C)[C@@H]12`: the pEC50 was 5.70.

With `C=C(C)[C@@H]1CC[C@]2(C(=O)NOC)CC[C@]3(C)[C@H](CC[C@@H]4[C@@]5(C)CC[C@H](O)C(C)(C)[C@@H]5CC[C@]43C)[C@@H]12`, the pEC50 was 4.91.

The test system of a further assay is A549. The assay is described as follows: Cytotoxicity against human A549 cells after 96 hrs by SRB assay. It is filed as functional, cell-based. The settings on record: Homo sapiens, A549, 96 h; read-out: EC50. In outline:
as §1
As for `C=C(C)[C@@H]1CC[C@]2(C(=O)N(C)O)CC[C@]3(C)[C@H](CC[C@@H]4[C@@]5(C)CCC(=O)C(C)(C)[C@@H]5CC[C@]43C)[C@@H]12`, the pEC50 is 5.22.

With `C=C(C)[C@@H]1CC[C@]2(C(=O)N(C)OC)CC[C@]3(C)[C@H](CC[C@@H]4[C@@]5(C)CC[C@H](O)C(C)(C)[C@@H]5CC[C@]43C)[C@@H]12`, the pEC50 is 4.72.

Regarding `C=CCONC(=O)[C@]12CC[C@@H](C(=C)C)[C@@H]1[C@H]1CC[C@@H]3[C@@]4(C)CC[C@H](OC(C)=O)C(C)(C)[C@@H]4CC[C@@]3(C)[C@]1(C)CC2`, the pEC50 was 5.18.

Turning to `C=C(C)[C@@H]1CC[C@]2(C(=O)NOC)CC[C@]3(C)[C@H](CC[C@@H]4[C@@]5(C)CC[C@H](OC(C)=O)C(C)(C)[C@@H]5CC[C@]43C)[C@@H]12`, the pEC50 is 4.93.

In the case of `C=C(C)[C@@H]1CC[C@]2(C(=O)N(C)O)CC[C@]3(C)[C@H](CC[C@@H]4[C@@]5(C)CC[C@H](OC(C)=O)C(C)(C)[C@@H]5CC[C@]43C)[C@@H]12`, the pEC50 is 5.37.

`C=C(C)[C@@H]1CC[C@]2(C(=O)NOC)CC[C@]3(C)[C@H](CC[C@@H]4[C@@]5(C)CC[C@H](O)C(C)(C)[C@@H]5CC[C@]43C)[C@@H]12`: the pEC50 is 5.16.

Tested on in another assay: not listed separately
The assay is described as follows: Cytotoxicity against human 518A2 cells after 96 hrs by SRB assay. The settings on record: Homo sapiens, 518A2, 96 h; read-out: EC50. The format is functional, cell-based. In outline: as §1
For the compound `C=C(C)[C@@H]1CC[C@]2(C(=O)N(C)O)CC[C@]3(C)[C@H](CC[C@@H]4[C@@]5(C)CCC(=O)C(C)(C)[C@@H]5CC[C@]43C)[C@@H]12`, the pEC50 is 5.20.

With `C=C(C)[C@@H]1CC[C@]2(C(=O)N(C)OC)CC[C@]3(C)[C@H](CC[C@@H]4[C@@]5(C)CC[C@H](O)C(C)(C)[C@@H]5CC[C@]43C)[C@@H]12`, the pEC50 was 5.14.

For the compound `C=CCONC(=O)[C@]12CC[C@@H](C(=C)C)[C@@H]1[C@H]1CC[C@@H]3[C@@]4(C)CC[C@H](OC(C)=O)C(C)(C)[C@@H]4CC[C@@]3(C)[C@]1(C)CC2`, the pEC50 was 5.12.

For `C=C(C)[C@@H]1CC[C@]2(C(=O)NOC)CC[C@]3(C)[C@H](CC[C@@H]4[C@@]5(C)CC[C@H](OC(C)=O)C(C)(C)[C@@H]5CC[C@]43C)[C@@H]12`, the pEC50 was 5.10.

Consider `C=C(C)[C@@H]1CC[C@]2(C(=O)N(C)O)CC[C@]3(C)[C@H](CC[C@@H]4[C@@]5(C)CC[C@H](OC(C)=O)C(C)(C)[C@@H]5CC[C@]43C)[C@@H]12`, for which the pEC50 is 5.46.

Turning to `C=C(C)[C@@H]1CC[C@]2(C(=O)NOC)CC[C@]3(C)[C@H](CC[C@@H]4[C@@]5(C)CC[C@H](O)C(C)(C)[C@@H]5CC[C@]43C)[C@@H]12`, the pEC50 is 5.24.

Another assay concerns MCF7. The assay can be described thus: Cytotoxicity against human MCF7 cells after 96 hrs by SRB assay. It is filed as functional, cell-based. As to conditions: Homo sapiens, MCF7, 96 h; read-out: EC50. Put shortly: as §1
As to `C=C(C)[C@@H]1CC[C@]2(C(=O)N(C)O)CC[C@]3(C)[C@H](CC[C@@H]4[C@@]5(C)CCC(=O)C(C)(C)[C@@H]5CC[C@]43C)[C@@H]12`, the pEC50 is 4.99.

Take `C=C(C)[C@@H]1CC[C@]2(C(=O)N(C)OC)CC[C@]3(C)[C@H](CC[C@@H]4[C@@]5(C)CC[C@H](O)C(C)(C)[C@@H]5CC[C@]43C)[C@@H]12`: the pEC50 was 4.99.

With `C=CCONC(=O)[C@]12CC[C@@H](C(=C)C)[C@@H]1[C@H]1CC[C@@H]3[C@@]4(C)CC[C@H](OC(C)=O)C(C)(C)[C@@H]4CC[C@@]3(C)[C@]1(C)CC2`, the negative-log EC50 (pEC50) is 4.91.

As to `C=C(C)[C@@H]1CC[C@]2(C(=O)NOC)CC[C@]3(C)[C@H](CC[C@@H]4[C@@]5(C)CC[C@H](OC(C)=O)C(C)(C)[C@@H]5CC[C@]43C)[C@@H]12`, the negative logarithm of the EC50 (pEC50) was 4.87.

Take `C=C(C)[C@@H]1CC[C@]2(C(=O)N(C)O)CC[C@]3(C)[C@H](CC[C@@H]4[C@@]5(C)CC[C@H](OC(C)=O)C(C)(C)[C@@H]5CC[C@]43C)[C@@H]12`: the pEC50 was 5.64.

For the compound `C=C(C)[C@@H]1CC[C@]2(C(=O)NOC)CC[C@]3(C)[C@H](CC[C@@H]4[C@@]5(C)CC[C@H](O)C(C)(C)[C@@H]5CC[C@]43C)[C@@H]12`, the pEC50 is 4.66.

Tested on in the next assay: not listed separately
The assay can be described thus: Cytotoxicity against mouse NIH/3T3 cells after 96 hrs by SRB assay. The format is cell-based, NIH3T3. The settings on record: Mus musculus, NIH3T3, 96 h; read-out: EC50. In outline: as §1
On to `C=C(C)[C@@H]1CC[C@]2(C(=O)N(C)O)CC[C@]3(C)[C@H](CC[C@@H]4[C@@]5(C)CCC(=O)C(C)(C)[C@@H]5CC[C@]43C)[C@@H]12`, for which the pEC50 was 5.30.

As for `C=C(C)[C@@H]1CC[C@]2(C(=O)N(C)OC)CC[C@]3(C)[C@H](CC[C@@H]4[C@@]5(C)CC[C@H](O)C(C)(C)[C@@H]5CC[C@]43C)[C@@H]12`, the pEC50 is 5.11.

On to `C=CCONC(=O)[C@]12CC[C@@H](C(=C)C)[C@@H]1[C@H]1CC[C@@H]3[C@@]4(C)CC[C@H](OC(C)=O)C(C)(C)[C@@H]4CC[C@@]3(C)[C@]1(C)CC2`, for which the pEC50 was < 4.52.

On to `C=C(C)[C@@H]1CC[C@]2(C(=O)NOC)CC[C@]3(C)[C@H](CC[C@@H]4[C@@]5(C)CC[C@H](OC(C)=O)C(C)(C)[C@@H]5CC[C@]43C)[C@@H]12`, for which the pEC50 is 5.02.

In the case of `C=C(C)[C@@H]1CC[C@]2(C(=O)N(C)O)CC[C@]3(C)[C@H](CC[C@@H]4[C@@]5(C)CC[C@H](OC(C)=O)C(C)(C)[C@@H]5CC[C@]43C)[C@@H]12`, the pEC50 was 5.54.

As to `C=C(C)[C@@H]1CC[C@]2(C(=O)NOC)CC[C@]3(C)[C@H](CC[C@@H]4[C@@]5(C)CC[C@H](O)C(C)(C)[C@@H]5CC[C@]43C)[C@@H]12`, the pEC50 was 4.82.
